{"source": "ChEMBL document CHEMBL1136726", "about": "“Synthesis and characterization of iodine-123 labeled 2beta-carbomethoxy-3beta-(4'-((Z)-2-iodoethenyl)phenyl)nortropane. A ligand for in vivo imaging of serotonin transporters by single-photon-emission tomography” (J Med Chem, 2003)", "key": {"[1]": {"tested_on": "Rattus norvegicus", "assay": "Distribution of radioactivity in rat brain striatum 60 min after intravenous administration of iodine labeled compound", "type": "ADME, organism-based", "settings": "in vivo, 1 h", "summary_of_the_method": "(§1)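 Male Sprague–Dawley rats (225–300 g) under ketamine anaesthesia were given [123I]ZIENT (10 μCi) in 0.2 mL 10% EtOH/0.9% NaCl into the tail vein, with a saline flush. Hypothalamus, prefrontal cortex, striatum, pons and cerebellum were dissected and gamma-counted. % injected dose/g came from decay-corrected counts against the diluted injected dose, and region/cerebellum ratios were taken from these. Mean ± SE, n=4–5.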"}, "[2]": {"tested_on": "Rattus norvegicus", "assay": "Distribution of radioactivity in rat brain hypothalamus 30 min after intravenous administration of iodine labeled compound", "type": "ADME, organism-based", "settings": "in vivo, 0.5 h", "summary_of_the_method": "(§2)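 Male Sprague–Dawley rats (225–300 g) under ketamine received 10 µCi radioligand iv (tail vein) in 10% EtOH/saline. Hypothalamus, prefrontal cortex, striatum, pons and cerebellum were dissected, weighed and gamma-counted. % injected dose/g was taken from decay-corrected counts versus diluted dose. Mean ± SE and range, n=5 (5, 30 min) or 4 (60, 120 min).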"}, "[3]": {"tested_on": "Rattus norvegicus", "assay": "Ratio of distribution of radioactivity in rat brain region pons and cerebellum 60 min after intravenous administration of iodine labeled compound in absence of blocker in study 2", "type": "ADME, organism-based", "settings": "in vivo, 1 h"}, "[4]": {"tested_on": "Rattus norvegicus", "assay": "Ratio of distribution of radioactivity in rat brain region pons and cerebellum 60 min after intravenous administration of iodine labeled compound in presence of reboxetine blocker in study 2", "type": "ADME, organism-based", "settings": "in vivo, 1 h"}, "[5]": {"target": "Sodium-dependent noradrenaline transporter (Homo sapiens, UniProt P23975)", "sequence (P23975 whole entry)": "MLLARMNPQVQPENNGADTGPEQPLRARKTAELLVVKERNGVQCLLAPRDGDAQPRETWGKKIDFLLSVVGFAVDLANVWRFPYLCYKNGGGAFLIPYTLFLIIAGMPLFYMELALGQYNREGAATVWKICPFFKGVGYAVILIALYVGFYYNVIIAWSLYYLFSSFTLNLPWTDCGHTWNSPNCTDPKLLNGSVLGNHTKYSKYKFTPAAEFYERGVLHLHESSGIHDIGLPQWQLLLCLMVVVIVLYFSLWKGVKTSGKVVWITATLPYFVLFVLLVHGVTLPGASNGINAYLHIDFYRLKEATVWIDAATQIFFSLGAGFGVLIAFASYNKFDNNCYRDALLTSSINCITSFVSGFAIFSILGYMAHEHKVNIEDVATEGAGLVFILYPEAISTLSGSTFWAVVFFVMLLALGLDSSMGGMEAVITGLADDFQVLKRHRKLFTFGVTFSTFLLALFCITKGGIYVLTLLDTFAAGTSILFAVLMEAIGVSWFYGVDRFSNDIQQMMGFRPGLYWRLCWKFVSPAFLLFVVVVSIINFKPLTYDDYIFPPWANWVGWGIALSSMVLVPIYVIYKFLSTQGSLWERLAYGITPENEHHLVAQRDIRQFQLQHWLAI", "assay": "In vitro competitive binding versus [3H]- […] in murine kidney cells transfected with cDNA for human norepinephrine transporter (NET)", "type": "cell-based"}, "[6]": {"tested_on": "Rattus norvegicus", "assay": "Ratio of distribution of radioactivity in rat brain region prefrontal cortex and cerebellum 60 min after intravenous administration of iodine labeled compound in presence of RTI-113 blocker in study 1", "type": "ADME, organism-based", "settings": "in vivo, 1 h"}, "[7]": {"tested_on": "Rattus norvegicus", "assay": "Ratio of distribution of radioactivity in rat brain striatum and cerebellum 120 min after intravenous administration of iodine labeled compound", "type": "ADME, organism-based", "settings": "in vivo, 2 h", "summary_of_the_method": "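Male Sprague–Dawley rats (225–300 g), ketamine anesthesia, injected via tail vein with [123I]ZIENT (10 μCi in 0.2 mL 10% EtOH/0.9% NaCl, 0.4 mL saline flush). Killed at 5, 30, 60 or 120 min. Striatum and cerebellum dissected, weighed, γ-counted. Decay-corrected %injected dose/g taken against diluted injectate. Ratio is striatum over cerebellum. Four or five rats per time point, mean ± standard error.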"}, "[8]": {"tested_on": "Rattus norvegicus", "assay": "Distribution of radioactivity in rat blood 5 min after intravenous administration of iodine labeled compound", "type": "ADME, organism-based", "settings": "in vivo", "summary_of_the_method": "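Male Sprague–Dawley rats (225–300 g) under ketamine received 10 µCi radioligand in 0.2 mL 10% EtOH/0.9% NaCl via tail vein, then a saline flush. Killed by cardiac excision at set times. Organs were excised, weighed and gamma-counted. % dose/g was taken against diluted injectate. Mean ± SE and range, n=4 (5 min) or 5 (30–120 min).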"}, "[9]": {"tested_on": "Rattus norvegicus", "assay": "Distribution of radioactivity in rat spleen 60 min after intravenous administration of iodine labeled compound", "type": "ADME, organism-based", "settings": "in vivo, 1 h", "summary_of_the_method": "(§3)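 Tail-vein injection of [123I]ZIENT (10 μCi in 0.2 mL 10% EtOH/0.9% NaCl, then 0.4 mL saline flush) into ketamine-anaesthetised male Sprague–Dawley rats (225–300 g). Animals were killed by cardiac excision at set times. Organs were excised, rinsed, blotted, weighed and gamma-counted. % dose/g was calculated against diluted aliquots of injectate. Mean ± SE, n=4–5.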"}, "[10]": {"tested_on": "Rattus norvegicus", "assay": "Ratio of distribution of radioactivity in rat brain region hypothalamus and cerebellum 60 min after intravenous administration of iodine labeled compound in absence of blocker in study 2", "type": "ADME, organism-based", "settings": "in vivo, 1 h"}, "[11]": {"tested_on": "Rattus norvegicus", "assay": "Distribution of radioactivity in rat brain hypothalamus 5 min after intravenous administration of iodine labeled compound", "type": "ADME, organism-based", "settings": "in vivo", "summary_of_the_method": "as §2"}, "[12]": {"tested_on": "Rattus norvegicus", "assay": "Ratio of distribution of radioactivity in rat brain region prefrontal cortex and cerebellum 60 min after intravenous administration of iodine labeled compound in presence of fluvoxamine blocker in study 1", "type": "ADME, organism-based", "settings": "in vivo, 1 h"}, "[13]": {"tested_on": "Rattus norvegicus", "assay": "Distribution of radioactivity in rat brain region prefrontal cortex 60 min after intravenous administration of iodine labeled compound in presence of RTI-113 blocker in study 1", "type": "ADME, organism-based", "settings": "in vivo, 1 h", "summary_of_the_method": "(§4)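 Male Sprague–Dawley rats (250–300 g), ketamine-anesthetized. Blocker (2 mg/kg) or none was given iv 15 min before tail-vein radioligand (10 µCi in 0.2 mL 10% EtOH/saline). Rats were killed at 60 min with im pentobarbital. Brain regions were dissected, weighed and gamma-counted. % dose/g was taken from decay-corrected, background-subtracted counts versus the injected dose.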"}, "[14]": {"tested_on": "Rattus norvegicus", "assay": "Distribution of radioactivity in rat brain region frontal cortex 60 min after intravenous administration of iodine labeled compound in presence of fluvoxamine blocker in study 1", "type": "ADME, organism-based", "settings": "in vivo, 1 h", "summary_of_the_method": "as §4"}, "[15]": {"tested_on": "Rattus norvegicus", "assay": "Ratio of distribution of radioactivity in rat brain region striatum and cerebellum 60 min after intravenous administration of iodine labeled compound in presence of RTI-113 blocker in study 1", "type": "ADME, organism-based", "settings": "in vivo, 1 h"}, "[16]": {"tested_on": "Rattus norvegicus", "assay": "Distribution of radioactivity in rat brain region frontal cortex 60 min after intravenous administration of iodine labeled compound in presence of reboxetine blocker in study 2", "type": "ADME, organism-based", "settings": "in vivo, 1 h", "summary_of_the_method": "as §4"}, "[17]": {"tested_on": "Rattus norvegicus", "assay": "Distribution of radioactivity in rat brain region cerebellum 60 min after intravenous administration of iodine labeled compound in absence of blocker in study 1", "type": "ADME, organism-based", "settings": "in vivo, 1 h", "summary_of_the_method": "as §4"}, "[18]": {"tested_on": "Rattus norvegicus", "assay": "Ratio of distribution of radioactivity in rat brain hypothalamus and cerebellum 5 min after intravenous administration of iodine labeled compound", "type": "ADME, organism-based", "settings": "in vivo", "summary_of_the_method": "as §1"}, "[19]": {"tested_on": "Rattus norvegicus", "assay": "Ratio of distribution of radioactivity in rat brain region hypothalamus and cerebellum 60 min after intravenous administration of iodine labeled compound in absence of blocker in study 1", "type": "ADME, organism-based", "settings": "in vivo, 1 h"}, "[20]": {"tested_on": "Rattus norvegicus", "assay": "Distribution of radioactivity in rat thyroid 120 min after intravenous administration of iodine labeled compound", "type": "ADME, organism-based, Thyroid gland", "settings": "in vivo, 2 h", "summary_of_the_method": "as §3"}, "[21]": {"tested_on": "Rattus norvegicus", "assay": "Distribution of radioactivity in rat brain region striatum 60 min after intravenous administration of iodine labeled compound in presence of reboxetine blocker in study 2", "type": "ADME, organism-based", "settings": "in vivo, 1 h", "summary_of_the_method": "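Male Sprague–Dawley rats (250–300 g), ketamine-anaesthetised, received [123I]ZIENT (10 μCi) in 0.2 mL 10% ethanol/0.9% NaCl via the tail vein. […] Rats were killed at 60 min with pentobarbital, brain regions dissected and gamma-counted. Values are % dose/g from decay-corrected, background-subtracted counts against the diluted injected dose.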"}, "[22]": {"tested_on": "Rattus norvegicus", "assay": "Distribution of radioactivity in rat brain striatum 5 min after intravenous administration of iodine labeled compound", "type": "ADME, organism-based", "settings": "in vivo", "summary_of_the_method": "as §1"}, "[23]": {"tested_on": "Rattus norvegicus", "assay": "Ratio of distribution of radioactivity in rat brain hypothalamus and cerebellum 60 min after intravenous administration of iodine labeled compound", "type": "ADME, organism-based", "settings": "in vivo, 1 h", "summary_of_the_method": "as §1"}, "[24]": {"tested_on": "Rattus norvegicus", "assay": "Distribution of radioactivity in rat brain region prefrontal cortex 60 min after intravenous administration of iodine labeled compound in presence of fluvoxamine blocker in study 1", "type": "ADME, organism-based", "settings": "in vivo, 1 h", "summary_of_the_method": "as §4"}, "[25]": {"tested_on": "Rattus norvegicus", "assay": "Ratio of distribution of radioactivity in rat brain region striatum and cerebellum 60 min after intravenous administration of iodine labeled compound in absence of blocker in study 2", "type": "ADME, organism-based", "settings": "in vivo, 1 h"}, "[26]": {"tested_on": "Rattus norvegicus", "assay": "Ratio of distribution of radioactivity in rat brain region prefrontal cortex and cerebellum 60 min after intravenous administration of iodine labeled compound in absence of blocker in study 1", "type": "ADME, organism-based", "settings": "in vivo, 1 h"}, "[27]": {"tested_on": "Rattus norvegicus", "assay": "Distribution of radioactivity in rat brain region hypothalamus 60 min after intravenous administration of iodine labeled compound in presence of RTI-113 blocker in study 1", "type": "ADME, organism-based", "settings": "in vivo, 1 h", "summary_of_the_method": "as §4"}, "[28]": {"tested_on": "Rattus norvegicus", "assay": "Ratio of distribution of radioactivity in rat brain region striatum and cerebellum 60 min after intravenous administration of iodine labeled compound in presence of fluvoxamine blocker in study 1", "type": "ADME, organism-based", "settings": "in vivo, 1 h"}, "[29]": {"tested_on": "Rattus norvegicus", "assay": "Distribution of radioactivity in rat muscle tissue 120 min after intravenous administration of iodine labeled compound", "type": "ADME, organism-based", "settings": "in vivo, 2 h", "summary_of_the_method": "as §3"}}, "note": "Several values for one entry are separate records, joined by “and”; a condition that tells them apart may be missing. Equal entries are not always repeated."}
{"smiles": "COC(=O)[C@@H]1C2CCC(C[C@@H]1c1ccc(/C=C\\I)cc1)N2", "note": "(some centres undefined)", "values": [{"measurement": "Distribution (dose/g)", "setting": "[1]", "value": 0.68, "unit": "%"}, {"measurement": "Distribution (dose/g)", "setting": "[2]", "value": 0.76, "unit": "%"}, {"measurement": "Distribution (dose/g)", "setting": "[3]", "value": 2.79, "unit": "%"}, {"measurement": "Distribution (dose/g)", "setting": "[4]", "value": 2.35, "unit": "%"}, {"measurement": "Ki", "setting": "[5]", "value": 24, "unit": "nM"}, {"measurement": "Distribution (dose/g)", "setting": "[6]", "value": 3.12, "unit": "%"}, {"measurement": "Distribution (dose/g)", "setting": "[7]", "value": 4, "unit": "%"}, {"measurement": "Distribution (dose/g)", "setting": "[8]", "value": 0.44, "unit": "%"}, {"measurement": "Distribution (dose/g)", "setting": "[9]", "value": 0.61, "unit": "%"}, {"measurement": "Distribution (dose/g)", "setting": "[10]", "value": 3.95, "unit": "%"}, {"measurement": "Distribution (dose/g)", "setting": "[11]", "value": 0.58, "unit": "%"}, {"measurement": "Distribution (dose/g)", "setting": "[12]", "value": 1.65, "unit": "%"}, {"measurement": "Distribution (dose/g)", "setting": "[13]", "value": 0.78, "unit": "%"}, {"measurement": "Distribution (dose/g)", "setting": "[14]", "value": 0.27, "unit": "%"}, {"measurement": "Distribution (dose/g)", "setting": "[15]", "value": 2.56, "unit": "%"}, {"measurement": "Distribution (dose/g)", "setting": "[16]", "value": 0.63, "unit": "%"}, {"measurement": "Distribution (dose/g)", "setting": "[17]", "value": "0.24% and 0.19%"}, {"measurement": "Distribution (dose/g)", "setting": "[18]", "value": 1.09, "unit": "%"}, {"measurement": "Distribution (dose/g)", "setting": "[19]", "value": 3.83, "unit": "%"}, {"measurement": "Distribution (dose/g)", "setting": "[20]", "value": 1.87, "unit": "%"}, {"measurement": "Distribution (dose/g)", "setting": "[21]", "value": 0.66, "unit": "%"}, {"measurement": "Distribution (dose/g)", "setting": "[22]", "value": 0.64, "unit": "%"}, {"measurement": "Distribution (dose/g)", "setting": "[23]", "value": 3.08, "unit": "%"}, {"measurement": "Distribution (dose/g)", "setting": "[24]", "value": 0.28, "unit": "%"}, {"measurement": "Distribution (dose/g)", "setting": "[25]", "value": 3.32, "unit": "%"}, {"measurement": "Distribution (dose/g)", "setting": "[26]", "value": 3.88, "unit": "%"}, {"measurement": "Distribution (dose/g)", "setting": "[27]", "value": 0.8, "unit": "%"}, {"measurement": "Distribution (dose/g)", "setting": "[28]", "value": 1.76, "unit": "%"}, {"measurement": "Distribution (dose/g)", "setting": "[29]", "value": 0.17, "unit": "%"}]}
